Activity calls are given as the source filed them. Where only a bound is given, the exact number is not on record here.

As usually defined, the GI50 is the concentration at which growth is held to half of that of the control.

Assay [1] deals with GISTT1. In words: Antiproliferative activity against human GISTT1 cells after 72 hrs by Celltiter-Glo assay. The format is functional. Conditions: GISTT1, 72 h. The gist of the method: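 Cells seeded at 3000/well in 96-well plates, exposed to serially diluted compound for 72 h at 37 °C, 5% CO2. Viability read by CellTiter-Glo luminescence and normalized to DMSO control. GI50 derived from curve fit, mean of three independent measurements. Culture media: DMEM/10% FBS for adherent lines; IMDM for MV4-11 and MEC-1/2; RPMI 1640 for suspension lines and CHL.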

The test system of assay [2] is HL-60. In words: Induction of apoptosis in human HL60 cells assessed as decrease in XIAP level up to 3 uM after 2 hrs by immunoblotting analysis. The format is functional, cell-based. In general terms: In western blotting, separated proteins are transferred to a membrane and probed.
The subject of assay [3] is ALK tyrosine kinase receptor (Homo sapiens), Q9UM73 [C1156Y]. In words: Binding affinity to wild-type human partial length ALK C1156Y mutant (I1088 to E1409 residues) expressed in mammalian expression system assessed as remaining unbound target protein level at 1000 nM by Kinomescan method relative to control. In short, it runs like this:
(§1)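 Profiled in a KINOMEscan binding panel with the inhibitor at a single concentration of 1 μM. Binding to each kinase was read out as percent of control, relative to a DMSO control. Strong binders were defined as those with a percent control value below 1.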

For assay [4], the target named is Cyclin-dependent kinase 4/cyclin D1 (Homo sapiens) (UniProt P11802+P24385). In words: Binding affinity to wild-type human full length CDK4/cyclinD1 (M1 to E303 residues) expressed in mammalian expression system assessed as remaining unbound target protein level at 1000 nM by Kinomescan method relative to control. The gist of the method: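 KINOMEscan competitive binding profile at 1 μM inhibitor. Remaining target binding reported as percent of DMSO control.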

The target in assay [5] is Casein kinase I isoform alpha-like (Homo sapiens) (UniProt Q8N752). The assay can be described thus: Binding affinity to wild-type human full length CSNK1A1L (M1 to N337 residues) expressed in bacterial expression system assessed as remaining unbound target protein level at 1000 nM by Kinomescan method relative to control. The gist of the method:
(§2)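 Single-point competition binding screen across a panel of 468 kinases and mutants, with the inhibitor at 1 μM. Binding is read out as percent of a DMSO control, and targets below 1 percent control were classed as strong binders.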

Assay [6] deals with Dual specificity tyrosine-phosphorylation-regulated kinase 2 (Homo sapiens) (UniProt Q92630). The assay can be described thus: Binding affinity to wild-type human full length DYRK2 (M1 to S528 residues) expressed in mammalian expression system assessed as remaining unbound target protein level at 1000 nM by Kinomescan method relative to control. In short, it runs like this:
(§3)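 KINOMEscan competition binding profile across a panel of 468 kinases and mutants, with the inhibitor tested at a single concentration of 1 μM. Binding is reported as percent of control, meaning signal relative to a DMSO control.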

In assay [7] the test system is Receptor-type tyrosine-protein kinase FLT3 (Homo sapiens), P36888 [UNDEFINED MUTATION]. The assay can be described thus: Binding affinity to human partial length FLT3 ITD/D835V double mutant expressed in bacterial expression system assessed as remaining unbound target protein level at 1000 nM by Kinomescan method relative to control. The gist of the method:
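KINOMEscan competition-binding profiling across the panel of 468 kinases and mutants, with inhibitor tested at 1 μM. Binding is expressed as percent of control, with DMSO as the reference control.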

Assay [8] concerns the target Mast/stem cell growth factor receptor Kit (Homo sapiens) (UniProt P10721). In words: Binding affinity to wild-type human partial length autoinhibited KIT (Y545 to D952 residues) expressed in mammalian expression system assessed as remaining unbound target protein level at 1000 nM by Kinomescan method relative to control.
The target in assay [9] is Serine/threonine-protein kinase STK11 (Homo sapiens) (UniProt Q15831). The assay can be described thus: Binding affinity to wild-type human full length LKB1 (M1 to Q433 residues) expressed in bacterial expression system assessed as remaining unbound target protein level at 1000 nM by Kinomescan method relative to control. The gist of the method: as §2
For assay [10], the target named is Maternal embryonic leucine zipper kinase (Homo sapiens) (UniProt Q14680). In words: Binding affinity to wild-type human full length MELK (M1 to V651 residues) expressed in bacterial expression system assessed as remaining unbound target protein level at 1000 nM by Kinomescan method relative to control. In short, it runs like this:
as §2

In assay [11] the target is Misshapen-like kinase 1 (Homo sapiens) (UniProt Q8N4C8). The assay can be described thus: Binding affinity to wild-type human partial length MINK (M1 to K312 residues) expressed in mammalian expression system assessed as remaining unbound target protein level at 1000 nM by Kinomescan method relative to control.
Assay [12] deals with Serine/threonine-protein kinase Nek9 (Homo sapiens) (UniProt Q8TD19). The assay can be described thus: Binding affinity to wild-type human partial length NEK9 (P32 to R328 residues) expressed in bacterial expression system assessed as remaining unbound target protein level at 1000 nM by Kinomescan method relative to control.
Assay [13] concerns the target Cyclin-dependent kinase 18 (Homo sapiens) (UniProt Q07002). The assay can be described thus: Binding affinity to wild-type human full length PCTK3 (M3 to F474 residues) expressed in bacterial expression system assessed as remaining unbound target protein level at 1000 nM by Kinomescan method relative to control. The gist of the method:
as §3

The target in assay [14] is Serine/threonine-protein kinase pim-2 (Homo sapiens) (UniProt Q9P1W9). The assay can be described thus: Binding affinity to wild-type human partial length PIM2 (M1 to E291 residues) expressed in bacterial expression system assessed as remaining unbound target protein level at 1000 nM by Kinomescan method relative to control.
For assay [15], the target named is Serine/threonine-protein kinase RIO1 (Homo sapiens) (UniProt Q9BRS2). In words: Binding affinity to wild-type human full length RIOK1 (M1 to K568 residues) expressed in bacterial expression system assessed as remaining unbound target protein level at 1000 nM by Kinomescan method relative to control. In short, it runs like this:
as §1

The target in assay [16] is Rho-associated protein kinase 1 (Homo sapiens) (UniProt Q13464). The assay can be described thus: Binding affinity to wild-type human partial length ROCK1 (M1 to R415 residues) expressed in mammalian expression system assessed as remaining unbound target protein level at 1000 nM by Kinomescan method relative to control.
Assay [17] concerns the target Ribosomal protein S6 kinase alpha-6 (Homo sapiens) (UniProt Q9UK32). In words: Binding affinity to wild-type human partial length C-terminal RSK4 kinase domain 2 (I401 to Y711 residues) expressed in bacterial expression system assessed as remaining unbound target protein level at 1000 nM by Kinomescan method relative to control. The gist of the method: as §3
In assay [18] the target is STE20-like serine/threonine-protein kinase (Homo sapiens) (UniProt Q9H2G2). In words: Binding affinity to wild-type human partial length SLK (S14 to A307 residues) expressed in bacterial expression system assessed as remaining unbound target protein level at 1000 nM by Kinomescan method relative to control.
The target of assay [19] is Angiopoietin-1 receptor (Homo sapiens) (UniProt Q02763). In words: Binding affinity to wild-type human partial length TIE2 (N804 to T1112 residues) expressed in bacterial expression system assessed as remaining unbound target protein level at 1000 nM by Kinomescan method relative to control.
The species named for assay [20] is Homo sapiens. The assay can be described thus: Selectivity ratio of IC50 for recombinant GST-tagged inactive state of human CDK11 to IC50 for recombinant full length His-tagged human CDK9/CyclinT1.

Chain of Maternal embryonic leucine zipper kinase (Homo sapiens) (Q14680 whole entry, looked up, the tested form may be a part): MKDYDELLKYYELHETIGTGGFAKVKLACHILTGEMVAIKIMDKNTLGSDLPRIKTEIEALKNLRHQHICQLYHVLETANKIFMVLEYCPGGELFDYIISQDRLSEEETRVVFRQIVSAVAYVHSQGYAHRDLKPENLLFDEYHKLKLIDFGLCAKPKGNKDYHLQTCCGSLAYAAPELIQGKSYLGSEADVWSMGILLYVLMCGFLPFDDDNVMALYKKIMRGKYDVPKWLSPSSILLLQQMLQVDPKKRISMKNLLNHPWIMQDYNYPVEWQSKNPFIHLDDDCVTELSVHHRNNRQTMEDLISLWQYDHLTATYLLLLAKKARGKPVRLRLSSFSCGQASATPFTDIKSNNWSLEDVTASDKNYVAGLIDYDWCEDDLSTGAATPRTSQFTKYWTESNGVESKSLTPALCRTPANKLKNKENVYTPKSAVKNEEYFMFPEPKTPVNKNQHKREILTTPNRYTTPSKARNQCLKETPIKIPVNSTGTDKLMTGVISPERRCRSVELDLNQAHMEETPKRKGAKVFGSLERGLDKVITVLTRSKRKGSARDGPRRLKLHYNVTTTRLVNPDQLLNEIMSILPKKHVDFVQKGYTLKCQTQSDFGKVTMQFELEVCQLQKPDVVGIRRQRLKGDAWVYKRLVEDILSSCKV
Chain of Serine/threonine-protein kinase STK11 (Homo sapiens) (Q15831 whole entry, the tested form may be a part): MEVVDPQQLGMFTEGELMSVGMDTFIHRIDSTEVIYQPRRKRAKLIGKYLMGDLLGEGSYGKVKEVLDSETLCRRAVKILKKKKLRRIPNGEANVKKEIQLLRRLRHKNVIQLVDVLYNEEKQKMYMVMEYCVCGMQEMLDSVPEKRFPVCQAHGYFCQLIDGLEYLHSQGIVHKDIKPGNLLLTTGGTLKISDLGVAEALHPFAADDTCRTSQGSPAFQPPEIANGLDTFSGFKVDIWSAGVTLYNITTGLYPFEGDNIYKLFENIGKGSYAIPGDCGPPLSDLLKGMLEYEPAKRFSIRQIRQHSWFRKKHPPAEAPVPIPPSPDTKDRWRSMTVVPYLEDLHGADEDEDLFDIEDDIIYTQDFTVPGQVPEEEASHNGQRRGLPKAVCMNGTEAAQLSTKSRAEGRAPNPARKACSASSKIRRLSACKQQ
Chain of Dual specificity tyrosine-phosphorylation-regulated kinase 2 (Homo sapiens) (Q92630 whole entry, the tested form may be a part): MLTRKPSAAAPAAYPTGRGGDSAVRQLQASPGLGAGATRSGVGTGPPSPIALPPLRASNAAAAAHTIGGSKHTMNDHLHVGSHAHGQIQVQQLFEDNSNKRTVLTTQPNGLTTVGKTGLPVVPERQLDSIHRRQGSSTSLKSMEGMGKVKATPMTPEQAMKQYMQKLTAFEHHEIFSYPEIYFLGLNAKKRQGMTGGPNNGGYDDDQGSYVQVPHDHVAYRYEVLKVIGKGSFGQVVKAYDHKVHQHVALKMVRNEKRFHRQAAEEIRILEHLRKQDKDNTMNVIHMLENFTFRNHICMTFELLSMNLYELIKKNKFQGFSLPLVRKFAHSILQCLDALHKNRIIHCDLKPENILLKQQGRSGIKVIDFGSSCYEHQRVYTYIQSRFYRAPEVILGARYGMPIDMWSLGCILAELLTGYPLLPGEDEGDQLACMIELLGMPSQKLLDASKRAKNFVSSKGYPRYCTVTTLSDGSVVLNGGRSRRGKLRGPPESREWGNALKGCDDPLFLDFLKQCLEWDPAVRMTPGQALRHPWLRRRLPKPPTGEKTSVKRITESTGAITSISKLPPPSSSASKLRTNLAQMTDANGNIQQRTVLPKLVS
Chain of Receptor-type tyrosine-protein kinase FLT3 (Homo sapiens), P36888 [UNDEFINED MUTATION] (P36888 whole entry, looked up, stated change not applied): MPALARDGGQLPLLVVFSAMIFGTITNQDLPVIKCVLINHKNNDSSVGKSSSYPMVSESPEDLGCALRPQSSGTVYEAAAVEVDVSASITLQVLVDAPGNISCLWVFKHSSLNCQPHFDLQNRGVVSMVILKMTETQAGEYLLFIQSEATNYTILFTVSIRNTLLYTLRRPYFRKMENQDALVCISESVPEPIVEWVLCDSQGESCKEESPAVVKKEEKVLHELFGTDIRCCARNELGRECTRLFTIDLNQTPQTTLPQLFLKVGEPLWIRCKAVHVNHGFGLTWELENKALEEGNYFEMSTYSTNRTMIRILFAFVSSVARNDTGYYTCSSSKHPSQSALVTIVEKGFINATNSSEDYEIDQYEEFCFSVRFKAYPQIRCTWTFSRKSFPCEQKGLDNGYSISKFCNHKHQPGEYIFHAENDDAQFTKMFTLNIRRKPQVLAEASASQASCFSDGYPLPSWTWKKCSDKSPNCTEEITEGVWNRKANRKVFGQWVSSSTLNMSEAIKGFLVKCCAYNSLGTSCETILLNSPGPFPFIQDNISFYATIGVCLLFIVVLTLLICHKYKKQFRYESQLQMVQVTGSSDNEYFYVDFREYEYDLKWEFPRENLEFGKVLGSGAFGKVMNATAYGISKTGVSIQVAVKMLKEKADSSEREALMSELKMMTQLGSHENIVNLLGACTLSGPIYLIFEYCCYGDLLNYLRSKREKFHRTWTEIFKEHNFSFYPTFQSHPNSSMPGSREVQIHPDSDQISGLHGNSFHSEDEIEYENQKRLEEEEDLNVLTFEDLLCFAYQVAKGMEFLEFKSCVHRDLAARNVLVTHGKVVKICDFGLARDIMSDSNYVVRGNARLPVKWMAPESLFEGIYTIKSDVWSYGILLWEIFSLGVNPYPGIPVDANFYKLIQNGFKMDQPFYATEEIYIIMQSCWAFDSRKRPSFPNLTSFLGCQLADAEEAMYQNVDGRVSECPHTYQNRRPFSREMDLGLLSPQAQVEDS
Chain of Casein kinase I isoform alpha-like (Homo sapiens) (Q8N752 whole entry, the tested form may be a part, canonical isoform): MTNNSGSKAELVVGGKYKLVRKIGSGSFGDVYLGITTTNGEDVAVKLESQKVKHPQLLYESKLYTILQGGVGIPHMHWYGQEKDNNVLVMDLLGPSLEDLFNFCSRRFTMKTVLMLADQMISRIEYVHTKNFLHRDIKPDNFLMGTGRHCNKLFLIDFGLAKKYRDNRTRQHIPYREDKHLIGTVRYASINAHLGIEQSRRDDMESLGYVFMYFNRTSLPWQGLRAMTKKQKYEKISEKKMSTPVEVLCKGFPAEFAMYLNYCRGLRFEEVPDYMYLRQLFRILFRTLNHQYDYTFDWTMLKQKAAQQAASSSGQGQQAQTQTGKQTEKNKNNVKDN
Chain of Misshapen-like kinase 1 (Homo sapiens) (Q8N4C8 whole entry, looked up, the tested form may be a part): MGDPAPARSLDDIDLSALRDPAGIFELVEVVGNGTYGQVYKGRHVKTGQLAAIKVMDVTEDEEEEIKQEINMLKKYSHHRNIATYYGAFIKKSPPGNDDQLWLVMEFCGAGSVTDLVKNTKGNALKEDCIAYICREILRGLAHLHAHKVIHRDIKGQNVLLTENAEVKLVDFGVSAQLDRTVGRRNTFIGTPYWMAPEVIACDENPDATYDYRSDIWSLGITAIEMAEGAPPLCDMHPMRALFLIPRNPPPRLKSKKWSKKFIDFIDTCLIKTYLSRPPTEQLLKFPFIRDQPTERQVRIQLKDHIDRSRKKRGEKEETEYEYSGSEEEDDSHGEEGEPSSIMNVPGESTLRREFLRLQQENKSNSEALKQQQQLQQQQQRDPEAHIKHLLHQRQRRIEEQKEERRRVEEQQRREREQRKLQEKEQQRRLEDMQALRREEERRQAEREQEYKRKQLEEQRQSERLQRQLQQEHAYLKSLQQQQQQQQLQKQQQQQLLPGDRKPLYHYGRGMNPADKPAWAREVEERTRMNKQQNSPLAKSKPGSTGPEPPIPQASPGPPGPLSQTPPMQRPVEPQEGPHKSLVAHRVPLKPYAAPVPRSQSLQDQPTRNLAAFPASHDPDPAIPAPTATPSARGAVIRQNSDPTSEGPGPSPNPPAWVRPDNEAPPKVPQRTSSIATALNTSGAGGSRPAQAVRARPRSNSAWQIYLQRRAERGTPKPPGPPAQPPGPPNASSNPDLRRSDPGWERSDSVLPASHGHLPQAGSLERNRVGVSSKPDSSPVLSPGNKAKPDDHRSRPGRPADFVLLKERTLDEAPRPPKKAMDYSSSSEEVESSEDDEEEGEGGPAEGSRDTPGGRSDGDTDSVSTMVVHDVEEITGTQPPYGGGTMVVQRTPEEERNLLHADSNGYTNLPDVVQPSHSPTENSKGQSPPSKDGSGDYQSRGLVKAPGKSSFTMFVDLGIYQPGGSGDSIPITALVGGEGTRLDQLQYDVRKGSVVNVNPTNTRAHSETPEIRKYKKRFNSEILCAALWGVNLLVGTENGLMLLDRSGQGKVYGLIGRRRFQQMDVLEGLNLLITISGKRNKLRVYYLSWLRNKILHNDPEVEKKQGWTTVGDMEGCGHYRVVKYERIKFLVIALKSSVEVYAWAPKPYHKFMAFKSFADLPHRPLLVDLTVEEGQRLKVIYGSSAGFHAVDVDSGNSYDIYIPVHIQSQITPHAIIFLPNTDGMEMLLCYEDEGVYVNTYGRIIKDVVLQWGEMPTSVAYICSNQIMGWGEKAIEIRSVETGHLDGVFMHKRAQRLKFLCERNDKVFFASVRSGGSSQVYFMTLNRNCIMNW
Chain of Serine/threonine-protein kinase pim-2 (Homo sapiens) (Q9P1W9 whole entry, looked up, the tested form may be a part): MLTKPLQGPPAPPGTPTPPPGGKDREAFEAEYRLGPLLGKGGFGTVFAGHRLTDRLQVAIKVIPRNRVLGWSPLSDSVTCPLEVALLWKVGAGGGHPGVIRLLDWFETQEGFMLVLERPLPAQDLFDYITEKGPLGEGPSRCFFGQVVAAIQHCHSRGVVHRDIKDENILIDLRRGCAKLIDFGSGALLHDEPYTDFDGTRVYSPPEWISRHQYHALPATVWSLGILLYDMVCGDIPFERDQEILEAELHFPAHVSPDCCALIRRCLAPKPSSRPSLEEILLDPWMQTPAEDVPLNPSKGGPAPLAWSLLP

`COCCN[C@H]1CC[C@H](Nc2cc(-c3csc(NCC4(C#N)CCOCC4)n3)c(Cl)cn2)CC1`: it took 2.1 nM to inhibit growth in assay [1] by half (GI50). In addition, the result in assay [2] was inactive. For the same molecule, the Activity in [3] is 86%; in assay [4], 69%; in assay [5], 96%; in assay [6] it was 5.2%; in assay [7] it was 65%; in assay [8], 94%. For the same molecule, the Activity in [9] worked out at 100%; in assay [10] it was 75%; in assay [11], 92%; in assay [12], 89%; in [13] it was 49%; in assay [14], 53%. Moreover, the Activity came to 79% in [15]; 93% in [16]; 99% in assay [17]; 81% in assay [18]; 89% in assay [19]. Moreover, the Ratio IC50 in [20] is more than 1000.

Source of the values: ChEMBL document CHEMBL4261600 (Eur J Med Chem, 2018).
